Screening data from PubChem.
hiPSC survival: hiPSC single-cell survival enhancement; ATPlite luminescence; 100% = ROCK inhibitor wells, 0% = DMSO; survival enhancement, % at 20 µM; 0.044% of 360,000 active; in the data active = survival enhancement above about 18%;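 note: cells exposed to compounds for 16 hours before the ATP read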
Cardio protect: myocardial damage modulation in H9c2 cells; protection from H2O2 cell death, % at 20 µM; H9c2 cardiomyocytes, H2O2 injury protection, ATPLite, 2 h; 0.63% of 360,000 active; AID 588492;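 active = compounds giving at least 50% protection of heart cells from peroxide-induced death in the single-dose screen, raw or plate-pattern-corrected value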;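 note: 0% = DMSO wells with peroxide and 100% = DMSO wells without peroxide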
CRFBP-R2 block: CRF-BP/CRF-R2 complex antagonism | inhibition, % at 11.8 µM | HEK293 CRF-R2/CRF-BP, CRF-induced calcium fluorescence | 0.59% of 350,000 active;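 active = inhibition of the ligand-induced calcium signal above about 50% at the single tested concentration, limit read from the data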
MIN6 prolif-1: induces beta-cell replication in MIN6 cells; MIN6 cells proliferation, ATPlite luminescence, 48 h; cells starved in 0.2% serum; 100% = growth in 10% serum; 0.29% of 330,000 active; proliferation, % at 10 µM;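 active = compounds whose signal lies at least 3.5 SD above the mean of all wells on their plate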;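 note: 0% = DMSO-treated cells in low-serum medium and 100% = 10% serum control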
CRFBP-R2 agonist: CRF-BP/CRF-R2 complex agonism; HEK293 CRF-R2/CRF-BP, calcium dye fluorescence (FLIPR); percent of saturating CRF peptide response; activation, % at 13.2 µM; 0.46% of 350,000 active;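 active = activation of at least 50%, plus an integration ratio under a set limit after plate pattern correction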;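 note: plate controls were neutral control wells without compound for no effect and CRF at EC100 for full effect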
UCH37 inh: human UCH37 deubiquitinating enzyme inhibition. Q9Y5K5. purified proteasome/UCH37, Ub-AMC cleavage fluorescence. inhibition, % (concentration not given with the values). 0.33% of 330,000 active. AID 588478;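 active = mean inhibition over replicate wells above about 20%, limit read from the data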;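 note: 0% = compound-free wells with enzyme and 100% = wells lacking proteasome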
Target sequence (Q9Y5K5 whole entry, looked up): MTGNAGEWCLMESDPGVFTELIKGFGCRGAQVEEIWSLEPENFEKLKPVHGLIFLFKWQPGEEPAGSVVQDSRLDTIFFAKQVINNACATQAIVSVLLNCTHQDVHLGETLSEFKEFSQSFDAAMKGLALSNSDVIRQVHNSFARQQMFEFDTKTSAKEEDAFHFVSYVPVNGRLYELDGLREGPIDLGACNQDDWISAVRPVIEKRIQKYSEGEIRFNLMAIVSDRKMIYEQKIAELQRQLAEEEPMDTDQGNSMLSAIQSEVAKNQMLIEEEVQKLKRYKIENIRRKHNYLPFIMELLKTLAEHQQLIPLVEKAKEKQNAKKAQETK
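System: Proteasome-associated human UCH37 deubiquitinase; Input: 0.15 nM proteasome in added enzyme buffer; Also added: Ub-AMC substrate from 1 µM stock; Incubation: 30 min compound-proteasome preincubation then 25 min substrate reaction, room temperature; Detection: fluorescence, ex 355 nm, em 460 nm; Read-out: % inhibition of Ub-AMC cleavage fluorescence; Benchmarks: no-proteasome and no-compound wells.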
MIN6 prolif-2: MIN6 beta-cell replication induction, confirmed; MIN6 beta-cell proliferation, ATPlite luminescence, 48 h; cells kept in 0.2% serum; scaled between 0.2% and 10% serum; shares compounds with MIN6 prolif-1; 920 tested, under 10 active; AID 463095; proliferation increase, % at 50 µM;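 active = proliferation increase above 40% at any of the four tested concentrations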
An asterisk follows results filed as active; nt = not tested or not shown. Compounds with a hit are over-represented: about 2.1% of the library has one in this group of screens.

SMILES	hiPSC survival	Cardio protect	CRFBP-R2 block	MIN6 prolif-1	CRFBP-R2 agonist	UCH37 inh	MIN6 prolif-2
Cc1ccc(-n2c(SCC(=O)NN=Cc3ccccc3C(=O)O)nnc2-c2ccccc2)cc1	nt	nt	nt	nt	nt	0	nt
CCCCNc1ccc(S(N)(=O)=O)cc1[N+](=O)[O-]	nt	nt	nt	6.0*	nt	7	-3
CC1C(=NO)C(CN(C)C)C2CC1C2(C)C (stereo not drawn)	nt	nt	nt	nt	nt	6	nt
COc1ccc(C(=O)N=C2SC3CS(=O)(=O)CC3N2Cc2ccc(OC)c(OC)c2)cc1 (stereo not drawn)	1	-1	-5	11*	0	0	-2
O=C(O)c1cc(NN=Cc2c[nH]c3ccccc23)ccc1Cl	nt	nt	nt	nt	nt	5	nt
Cc1c(NC(=O)C(C)OC(=O)CCc2c[nH]c3ccccc23)c(=O)n(-c2ccccc2)n1C (stereo not drawn)	0	1	3	12*	2	nt	0
CCCOc1ccc(C=NNC(=O)C(=O)Nc2ccccn2)cc1	nt	nt	nt	nt	nt	5	nt
CCOC(=O)C(=NNc1ccccc1Cl)N(C)C1CCS(=O)(=O)C1 (stereo not drawn)	nt	nt	nt	nt	nt	10	nt
COC(=O)Cn1cc(C=NNC(=O)c2ccc(C#N)cc2F)c2ccccc21	nt	nt	nt	nt	nt	12	nt
CC(NC(=O)CN1c2cccc3cccc(c23)S1(=O)=O)c1ccccc1 (stereo not drawn)	-3	0	-5	nt	2	nt	nt
O=C(CO)NN=Cc1ccc(Cl)cc1	nt	nt	nt	nt	nt	4	nt
CN1C(=O)c2cccc3c(Cl)ccc(c23)C1=O	-4	4	-4	6.9*	-2	-121	-1
COc1ccc(-c2csc(NC(=O)CCN3C(=O)C4CC=CCC4C3=O)n2)cc1OC (stereo not drawn)	-1	27	10	13*	-2	nt	-4
CCCCCCNC(=O)Nc1ccccc1	0	-7	-4	8.2*	2	3	-4
CN1CCN(C(=O)CCCN2C(=O)/C(=C/c3ccccc3)SC2=S)CC1	0	-12	-10	7.5*	-1	6	-6
c1ccc2c(N3CCCC3)nc(-c3ccncc3)nc2c1	6	-1	-15	14*	-2	-1	-6
Cc1nc(-c2coc3cc(C)c(N=O)c(O)c3c2=NN)cs1	nt	nt	nt	nt	nt	7	nt
O=C(O)COc1ccccc1C=Nn1c(C2CCCCC2)n[nH]c1=S	nt	nt	nt	nt	nt	2	nt
OCCC1CN(Cc2c(F)cccc2Cl)CCN1C1CCCC1 (stereo not drawn)	0	5	-5	8.1*	1	2	0
Cc1[nH]c(=O)[nH]c(=O)c1C=NNC(=O)[C@H](CC(C)C)NC(=O)OC(C)(C)C	nt	nt	nt	nt	nt	-4	nt
CN(Cc1c(C(=O)NN=Cc2cccc(O)c2)nnn1-c1nonc1N)C1CCCCC1	nt	nt	nt	nt	nt	-9	nt
Cc1nc(NC(=O)c2ccc(Br)o2)ccc1Br	1	-2	-14	11*	-1	2	-1
COC(=O)c1ccc(NC(=O)c2cc(-c3ccccn3)nc3ccccc23)cc1	2	-4	-2	7.5*	1	-10	2
CCN(CC)c1ccc(C=Nc2ccc(C)cc2C)c(O)c1	0	5	8	1	-4	8	nt
Cc1nc(N)c(CC(Br)CBr)c(Cl)n1 (stereo not drawn)	0	-3	-2	8.0*	0	1	2
SMILES	hiPSC survival	Cardio protect	CRFBP-R2 block	MIN6 prolif-1	CRFBP-R2 agonist	UCH37 inh	MIN6 prolif-2
O=C(CSc1nnc(SCc2ccc(Cl)cc2)s1)NN=Cc1ccccc1Cl	nt	nt	nt	nt	nt	2	nt
COc1cc(NC(=O)c2ccc(F)cc2)ccc1NC(=O)c1cc2ccccc2o1	-1	-3	9	0	1	-48	nt
CC(=O)C(=NNc1ccc(Cl)cc1Cl)Sc1nnc(-c2ccccc2)n1-c1ccccc1	nt	nt	nt	nt	nt	5	nt
NC(=O)C1CCN(CC(=O)Nc2ccccc2Sc2ccccc2)CC1	0	3	19	7.1*	-1	4	-3
COC(=O)CNC(=O)COC(=O)/C=C/c1ccc2ccccc2n1	1	1	2	10*	1	-2	-5
C=CCn1c(O)c(C(CC)=NCCN2CCOCC2)c(=O)[nH]c1=O	5	2	4	0	-1	6	nt
NS(=O)(=O)c1ccc(NC(=O)c2ccc3c(c2)CCCC3)cc1	1	-3	-3	5.3*	-1	1	0
CN1CCN(c2nc(-c3ccncc3)nc3ccccc23)CC1	14	6	-4	1	0	4	nt
O=C(NN=Cc1ccc(O)cc1)c1ccc(NC(=O)c2ccccc2Br)cc1	nt	nt	nt	nt	nt	3	nt
CCCCCOCC1CC(CC(C)=NNc2nc(-c3ccccc3)cs2)C(=O)O1 (stereo not drawn)	nt	nt	nt	nt	nt	0	nt
COC(=O)c1ccccc1NC(=O)CSc1ccc(C)cc1	2	-3	25	7.3*	0	-1	-6
CN(C)c1ncc(CN2CCC(CO)(CCCc3ccccc3)CC2)s1	-1	-1	-21	7.3*	1	4	-3
COc1cc(C=Nn2cnn(Cc3ccccc3Cl)c2=S)cc(OC)c1OC	nt	nt	nt	nt	nt	4	nt
CCOC(=O)/C(C#N)=C/Nc1ccccc1NS(=O)(=O)c1cccc(C(C)=O)c1	-1	6	-5	-1	0	26*	nt
CCN(CC)C(=O)[C@]1(c2ccccc2)C[C@@H]1CN	nt	nt	nt	12*	nt	nt	1
O=C(c1cccc2ccccc12)n1nnc2ccccc21	nt	nt	nt	10*	nt	nt	-6
COCCOc1ccc(C(F)(F)F)cc1NC(=O)c1ccccc1F	0	-8	20	6.7*	0	5	0
N/C(=N\N=Cc1ccnc2ccccc12)SC1CC(=O)N(c2ccc(Br)cc2)C1=O (stereo not drawn)	nt	nt	nt	nt	nt	0	nt
CCC(C)(C(=O)NC1CCCC1)N(Cc1ccco1)C(=O)c1ccc2c(c1)OCO2 (stereo not drawn)	-1	-1	12	8.7*	-2	3	-4
CCON=C(C)c1c(O)cc(-c2ccccc2)n(-c2ccccc2)c1=O	nt	nt	nt	nt	nt	3	nt
COc1cc(Cl)cc(/C=C/c2ccc3ccccc3n2)c1OC(C)=O	-1	7	-3	0	-1	nt	nt
Cc1nc(N2CCCCC2)c2sc(=S)n(C)c2n1	0	-1	3	8.9*	-3	4	5
CCCCOCCCn1c(-c2ccco2)nc2nc3ccccc3nc21	5	22	0	7.8*	1	-391	-6
COc1ccc(CC(C)=NNc2nc(C)cc(=O)[nH]2)cc1	nt	nt	nt	nt	nt	1	nt
O=C(Nc1ccc(F)cc1)c1ccccc1NS(=O)(=O)N1CCCC1	-1	-4	2	8.5*	6	-8	-6
Cc1c(C(=O)NN=Cc2ccoc2)cccc1[N+](=O)[O-]	nt	nt	nt	nt	nt	3	nt
